Results taken from ChEMBL document CHEMBL1154869, “Melodinines A-G, monoterpenoid indole alkaloids from Melodinus henryi” (J Nat Prod, 2010).

What was measured:
Assay type in all cases: functional, cell-based
A549 = test: Cytotoxic activity against human A549 cells after 48 hrs by MTT assay; settings: A549, 48 h
In short: (§1)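 Cells kept in RPMI1640 or DMEM with 10% FBS, 5% CO2, 37 °C. Adherent lines seeded in 96-well plates and left 12 h to attach; suspension cells (HL-60) seeded at drug addition, 1 × 10^5 cells/mL. Compounds at 0.0625, 0.32, 1.6, 8 and 40 µM in triplicate for 48 h. Viability by MTT; IC50 from growth curves via Reed and Muench method; cisplatin positive control.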

SMMC-7721 = test: Cytotoxic activity against human SMMC7721 cells after 48 hrs by MTT assay; settings: SMMC-7721, 48 h; in short: as §1
SK-BR-3 = test: Cytotoxic activity against human SK-BR-3 cells after 48 hrs by MTT assay; settings: SK-BR-3, 48 h; in short: as §1
HL-60 = test: Cytotoxic activity against human HL60 cells after 48 hrs by MTT assay; settings: HL-60, 48 h; in short: as §1

Structure (SMILES) | IC50 (A549) [µM] | IC50 (SMMC-7721) [µM] | IC50 (SK-BR-3) [µM] | IC50 (HL-60) [µM]
C/C=C(/C=O)[C@@H]1C[C@H]2c3[nH]c4ccccc4c3CCN2C=C1C(=O)OC [VALLESIACHOTAMINE] | 26 | 16.8 | 24.7 | 2
CC[C@@]12C=Cn3c4c(c5ccccc53)CC[N+]([O-])(CCC1)[C@H]42 (some centres undefined) [MELODININE G] | > 40 | > 40 | > 40 | > 40
CC[C@]12CCCN3CCc4c(n(c5ccccc45)[C@H](OC)C1)[C@@H]32 | > 40 | > 40 | > 40 | > 40
CC[C@@]12C=Cn3c4c(c5ccccc53)CCN(CCC1)[C@H]42 | > 40 | > 40 | > 40 | > 40
CC[C@@H]1CN2CC[C@]34c5ccccc5-n5c3c(cc(C(N)=O)c5=O)[C@H]1C[C@H]24 [LEUCONICINE A] | > 40 | > 40 | > 40 | > 40
CCC1=CN2CC[C@]34c5ccccc5-n5c3c(cc(C(=O)OC)c5=O)[C@H]1C[C@H]24 [MELODININE B] | > 40 | > 40 | > 40 | > 40
CC[C@@H]1CN2CC[C@]34c5ccccc5-n5c3c(cc(C(=O)O)c5=O)[C@H]1C[C@H]24 [MELODININE C] | > 40 | > 40 | > 40 | > 40
CC[C@@]12CCCN3C(=O)C=C4c5ccccc5N(C(=O)CC1)C432 (some centres undefined) [MELODININE E] | > 40 | > 40 | > 40 | > 40
CC[C@]12CCC[N+]3([O-])CCc4c(n(c5ccccc45)[C@H](OC)C1)[C@H]23 (some centres undefined) [MELODININE F] | > 40 | > 40 | > 40 | > 40
COC(=O)C1=C2Nc3ccccc3[C@]23CCN2CC[C@H]1[C@@]1(O[C@H]1C)[C@@H]23 [MELODININE D] | > 40 | > 40 | > 40 | > 40
CC[C@@H]1CN2CC[C@]34c5ccccc5-n5c3c(cc(C(=O)OC)c5=O)[C@H]1C[C@H]24 [LEUCONICINE B] | > 40 | > 40 | > 40 | > 40
